Reference: paper PMC7693064 (American Journal of Hematology, 2020)

Legend:
[1] = Pegcetacoplan serum concentrations; assay type: in vivo, human; settings: single-dose phase, SC 25 or 50 mg (cohorts 1 and 2)
subjects with PNH [2] = test: Hemolytic markers; assay type: in vivo, human
subjects with PNH [3] = test: Packed RBC transfusions, PHAROAH; assay type: in vivo, human
Outline: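 Packed RBC transfusions given to each cohort 4 subject were recorded throughout the study. […] Pegcetacoplan was given at 270 mg/d SC, and dosing could be increased with Sponsor approval.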

PNH RBCs = assay type: in vivo, human
Outline: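 Whole-blood flow cytometry. RBCs were gated with FITC anti-human glycophorin A, and CD59 was detected with PE anti-CD59 to classify type II (partial) and type III (complete) deficient cells. C3 deposition was detected with biotinylated anti-human C3d plus streptavidin-APC. Matched mouse IgG isotype controls were included.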

C3 = C3 (Homo sapiens, UniProt P01024); test: Serum C3 levels, PHAROAH; assay type: in vivo
Outline: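 Values were judged against the reference range in use at each time point. For one subject, pegcetacoplan dosing was suspended between days 29 and 56 and resumed at 180 mg/d on day 57. Individual data were plotted over time.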

classical pathway = test: CH50 assay, hemolytic activity of the classical pathway, PHAROAH; assay type: in vivo, human; settings: six subjects, first year of treatment, with eculizumab
Outline: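 Results were reported in complement activity enzyme units or U/mL, as the laboratory changed units during the study. Each value was judged against the reference range in use at that time point. Individual subject data were plotted over time.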

alternative pathway = test: AH50 assay, hemolytic activity of the alternative pathway, PHAROAH; assay type: in vivo, human
[4] = subject 12, day 421, after initial attempt to discontinue eculizumab with no increase in pegcetacoplan dosing

C3, sequence (P01024 23-1663): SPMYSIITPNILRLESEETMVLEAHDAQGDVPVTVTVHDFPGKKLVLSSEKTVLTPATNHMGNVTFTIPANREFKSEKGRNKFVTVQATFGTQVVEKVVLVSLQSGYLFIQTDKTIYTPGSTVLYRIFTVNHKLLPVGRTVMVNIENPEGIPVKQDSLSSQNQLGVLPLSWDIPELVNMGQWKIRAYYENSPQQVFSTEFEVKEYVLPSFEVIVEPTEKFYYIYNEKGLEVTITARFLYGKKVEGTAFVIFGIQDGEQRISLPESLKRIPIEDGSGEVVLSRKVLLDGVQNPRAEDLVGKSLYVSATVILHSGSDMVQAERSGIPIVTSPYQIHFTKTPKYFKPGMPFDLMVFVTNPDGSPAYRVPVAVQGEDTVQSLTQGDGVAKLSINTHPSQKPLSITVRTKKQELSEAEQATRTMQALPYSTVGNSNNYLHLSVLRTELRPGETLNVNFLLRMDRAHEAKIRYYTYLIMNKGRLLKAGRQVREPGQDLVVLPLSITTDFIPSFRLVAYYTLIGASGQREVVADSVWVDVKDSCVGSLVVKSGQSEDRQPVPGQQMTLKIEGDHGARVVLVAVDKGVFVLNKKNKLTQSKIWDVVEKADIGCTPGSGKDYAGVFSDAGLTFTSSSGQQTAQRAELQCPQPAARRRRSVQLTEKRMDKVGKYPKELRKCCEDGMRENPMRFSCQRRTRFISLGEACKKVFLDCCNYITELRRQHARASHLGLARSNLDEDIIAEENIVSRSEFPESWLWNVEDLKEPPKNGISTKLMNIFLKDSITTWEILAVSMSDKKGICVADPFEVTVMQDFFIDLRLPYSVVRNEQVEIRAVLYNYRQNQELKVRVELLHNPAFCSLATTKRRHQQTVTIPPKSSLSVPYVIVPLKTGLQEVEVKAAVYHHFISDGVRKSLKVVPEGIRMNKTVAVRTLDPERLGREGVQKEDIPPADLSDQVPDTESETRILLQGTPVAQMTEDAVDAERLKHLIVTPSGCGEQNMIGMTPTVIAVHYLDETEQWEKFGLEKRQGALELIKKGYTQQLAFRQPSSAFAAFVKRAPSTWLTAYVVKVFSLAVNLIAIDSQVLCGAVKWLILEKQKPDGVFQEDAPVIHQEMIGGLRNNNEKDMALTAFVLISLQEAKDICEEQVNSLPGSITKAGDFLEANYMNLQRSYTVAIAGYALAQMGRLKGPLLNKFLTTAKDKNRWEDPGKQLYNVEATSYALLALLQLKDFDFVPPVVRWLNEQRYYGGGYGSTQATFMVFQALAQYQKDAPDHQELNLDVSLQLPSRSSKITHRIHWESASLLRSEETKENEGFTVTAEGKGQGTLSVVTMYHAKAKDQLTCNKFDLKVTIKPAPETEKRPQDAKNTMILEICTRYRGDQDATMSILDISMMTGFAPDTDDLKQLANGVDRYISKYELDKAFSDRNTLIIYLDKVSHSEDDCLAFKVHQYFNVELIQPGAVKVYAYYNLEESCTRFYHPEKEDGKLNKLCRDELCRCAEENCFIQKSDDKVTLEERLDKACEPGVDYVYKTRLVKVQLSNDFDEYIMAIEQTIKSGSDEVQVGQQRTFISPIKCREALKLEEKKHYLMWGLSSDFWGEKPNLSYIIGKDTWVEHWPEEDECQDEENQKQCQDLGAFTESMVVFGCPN

pegcetacoplan
Time of peak serum concentration [1]: a week after dosing
Subjects with hemoglobin levels within reference range 11.1-15.9 g/dL (subjects with PNH [2]; after 2 years of treatment, four remaining subjects): three of the four
Reticulocyte count, change during the study (subjects with PNH [2]; cohort 4): reductions were observed in all subjects
Total bilirubin levels, change during the study (subjects with PNH [2]; cohort 4): Decreases in total bilirubin levels were observed in all subjects
Hemoglobin levels (subjects with PNH [2]; cohort 4, all six subjects): increased in all subjects by day 29
LDH levels during treatment (subjects with PNH [2]; cohort 4, with some fluctuations): remained stable
LDH level (subjects with PNH [2]; [4]): 1571 U/L
Total bilirubin level (subjects with PNH [2]; [4]): 2.3 mg/dL
Transfusion avoidance (subjects with PNH [3]; four subjects who completed the study): achieved in all four subjects
Packed RBC transfusions received during the study (subjects with PNH [3]; subject 9, seven given before steady state or after pegcetacoplan was suspended): nine
Deposition of C3 fragments on the surface of type II and III RBCs (PNH RBCs; all subjects in cohort 4): decrease
Type II and III cells as a proportion of the clonal distribution of total RBCs (PNH RBCs; five subjects, by day 85): > 90%
Serum C3 levels, change (C3; all subjects in cohort 4): increase
Serum C3 level (C3; subject 11, day 29): 415 mg/dL
Serum C3 level (C3; subject 11, day 57, after suspension of pegcetacoplan dosing): 107 mg/dL
Effect on CH50 (classical pathway): No significant effect
AH50 levels (alternative pathway; after eculizumab discontinuation): increased following eculizumab discontinuation
Subjects with AH50 levels within the 77-159 U/mL reference range (alternative pathway; last evaluation time point, four subjects who completed the study): two of the four
